Activity, MIC and Ratio data for four molecules are collected here from ChEMBL document CHEMBL1649427, “Inactivation of the glycoside hydrolase NagZ attenuates antipseudomonal beta-lactam resistance in Pseudomonas aeruginosa” (Antimicrob Agents Chemother, 2009).

Molecules are shown by their SMILES. Values after ≈ are worked out from the molar mass of the structure shown.

The target in experiment [1] is Beta-lactamase (Pseudomonas aeruginosa (strain ATCC 15692 / PAO1 / 1C / PRS 101 / LMG12228)) (UniProt P24735). Description: Activity of beta-lactamase AmpC in Pseudomonas aeruginosa PAO1 harboring deltaampD::lox deltaampDh2::lox deltaampDh3::lox assessed as nitrocefin hydrolysis after 3 hrs by spectrophotometric analysis. In a few lines: (§1)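 Strains grown in Mueller-Hinton broth at 37°C to OD600 ~0.5, then cultured 3 h at 37°C with 50 μg/ml cefoxitin (induced) or without. Crude sonic lysates assayed in triplicate at 37°C by continuous assay: nitrocefin (initial 100 μM) hydrolysis followed at 485 nm for 5 min. Specific activity expressed as nmol nitrocefin hydrolyzed/min/mg protein.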

For experiment [2] the target is unchanged. The experiment is described as follows: Activity of beta-lactamase AmpC in Pseudomonas aeruginosa nagZ gene-deficient PAO1 assessed as nitrocefin hydrolysis after 3 hrs by spectrophotometric analysis. In a few lines: as §1
The target is the same in experiment [3]. The experiment is described as follows: Activity of beta-lactamase AmpC in Pseudomonas aeruginosa PAO1 harboring deltaampD::lox deltaampDh2::lox deltaampDh3::lox deltanagZ::Gm assessed as nitrocefin hydrolysis after 3 hrs by spectrophotometric analysis. In a few lines:
as §1

Experiment [4] deals with Pseudomonas aeruginosa. The experiment is described as follows: Antimicrobial activity against Pseudomonas aeruginosa PAO1 harboring deltaampD::lox deltaampDh2::lox delta ampDh3::lox after 18 hrs by broth microdilution method. In kind it is functional. As to conditions: PAO1, 18 h. The essentials:
(§2)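 CLSI broth microdilution in cation-adjusted Mueller-Hinton medium with serial β-lactam dilutions. Each well holds 200 μl broth inoculated with ~10⁴ cells from starter cultures at OD600 ~0.5. Plates shaken at 37°C for 18 h. The MIC is read as the lowest antibiotic concentration showing no growth. Triplicate determinations.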

Experiment [5] deals with Pseudomonas aeruginosa. Description: Antimicrobial activity against Pseudomonas aeruginosa PAO1 after 18 hrs by broth microdilution method. In kind it is functional. The conditions noted are these: PAO1, 18 h. The essentials: as §2
(In general: Dilution methods test growth across graded concentrations, often in twofold steps.)

Experiment [6] deals with Pseudomonas aeruginosa. The experiment is described as follows: Antimicrobial activity against nagZ gene-deficient Pseudomonas aeruginosa PAO1 after 18 hrs by broth microdilution method. The class given is functional. As to conditions: PAO1, 18 h. The essentials: as §2
The target in experiment [7] is Beta-lactamase (Pseudomonas aeruginosa (strain ATCC 15692 / PAO1 / 1C / PRS 101 / LMG12228)) (UniProt P24735). The experiment is described as follows: Activity of beta-lactamase AmpC in Pseudomonas aeruginosa PAO1 assessed as nitrocefin hydrolysis after 3 hrs by spectrophotometric analysis. The essentials:
as §1

For experiment [8], the system named is Pseudomonas aeruginosa. Description: Antimicrobial activity against nagZ gene-deficient Pseudomonas aeruginosa PAO1 harboring plasmid pUCP27 after 18 hrs by broth microdilution method. The class given is functional. As to conditions: PAO1, 18 h.
In experiment [9] the test system is Pseudomonas aeruginosa. Description: Antimicrobial activity against nagZ gene-deficient Pseudomonas aeruginosa PAO1 harboring wild type nagZ gene after 18 hrs by broth microdilution method. As to conditions: PAO1, 18 h. In kind it is functional.
Experiment [10] has as its system Pseudomonas aeruginosa. Description: Antimicrobial activity against Pseudomonas aeruginosa PAO1 harboring deltaampD::lox deltaampDh2::lox deltaampDh3::lox after 18 hrs by broth microdilution method. As to conditions: PAO1, 18 h. In kind it is functional. In a few lines: as §2
The subject of experiment [11] is Pseudomonas aeruginosa. The experiment is described as follows: Antimicrobial activity against Pseudomonas aeruginosa PAO1 after 18 hrs by Etest. In kind it is functional. As to conditions: PAO1, 18 h. The essentials:
(§3)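 Strains are P. aeruginosa PAO1 and its insertional nagZ-inactivated derivative. MICs were read from Etest strips on Mueller-Hinton agar, following the manufacturer's recommendations. Each determination was done in triplicate.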

The subject of experiment [12] is Pseudomonas aeruginosa. The experiment is described as follows: Antimicrobial activity against nagZ gene-deficient Pseudomonas aeruginosa PAO1 after 18 hrs by Etest. In kind it is functional. As to conditions: PAO1, 18 h. The essentials: as §3
Experiment [13] concerns Pseudomonas aeruginosa. The experiment is described as follows: Antimicrobial activity against Pseudomonas aeruginosa PAO1 harboring deltaampD::lox deltaampDh2::lox deltaampDh3::lox deltanagZ::Gm after 18 hrs by Etest. In kind it is functional. As to conditions: PAO1, 18 h. The essentials:
(§4)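 Etest strips on Mueller-Hinton agar plates, run per the manufacturer's recommendations; MICs determined in triplicate.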

The test system of experiment [14] is Pseudomonas aeruginosa. The experiment is described as follows: Antimicrobial activity against Pseudomonas aeruginosa PAO1 harboring deltaampD::lox deltaampDh2::lox delta ampDh3::lox after 18 hrs by Etest. The class given is functional. The conditions noted are these: PAO1, 18 h. The essentials: as §4
Experiment [15] deals with Pseudomonas aeruginosa. Description: Antimicrobial activity against Pseudomonas aeruginosa PAO1 harboring deltaampD::lox deltaampDh2::lox deltaampDh3::lox deltanagZ::Gm after 18 hrs by Etest in presence of beta-lactamase inhibitor Tazobactam. In kind it is functional. As to conditions: PAO1, 18 h.
Experiment [16] concerns Pseudomonas aeruginosa. The experiment is described as follows: Antimicrobial activity against Pseudomonas aeruginosa PAO1 harboring deltaampD::lox deltaampDh2::lox delta ampDh3::lox after 18 hrs by Etest in presence of beta-lactamase inhibitor Tazobactam. The class given is functional. As to conditions: PAO1, 18 h.
Experiment [17] has as its system Pseudomonas aeruginosa. The experiment is described as follows: Antimicrobial activity against nagZ gene-deficient Pseudomonas aeruginosa PAO1 after 18 hrs by Etest in presence of beta-lactamase inhibitor Tazobactam. The conditions noted are these: PAO1, 18 h. In kind it is functional. The essentials:
as §3

In experiment [18] the test system is Pseudomonas aeruginosa. The experiment is described as follows: Ratio of MIC for Pseudomonas aeruginosa PAO1 harboring deltaampD::lox deltaampDh2::lox deltaampDh3::lox deltanagZ::Gm in presence of beta-lactamase inhibitor Tazobactam to MIC for nagZ gene-deficient Pseudomonas aeruginosa PAO1 in presence of beta-lactamase inhibitor Tazobactam. In kind it is functional.

In experiment [19] the test system is Pseudomonas aeruginosa. Description: Antimicrobial activity against Pseudomonas aeruginosa PAO1 after 18 hrs by Etest in presence of beta-lactamase inhibitor Tazobactam. As to conditions: PAO1, 18 h. In kind it is functional. In a few lines: as §3

Sequence of Beta-lactamase (Pseudomonas aeruginosa (strain ATCC 15692 / PAO1 / 1C / PRS 101 / LMG12228)) (P24735 27-397 limits assumed): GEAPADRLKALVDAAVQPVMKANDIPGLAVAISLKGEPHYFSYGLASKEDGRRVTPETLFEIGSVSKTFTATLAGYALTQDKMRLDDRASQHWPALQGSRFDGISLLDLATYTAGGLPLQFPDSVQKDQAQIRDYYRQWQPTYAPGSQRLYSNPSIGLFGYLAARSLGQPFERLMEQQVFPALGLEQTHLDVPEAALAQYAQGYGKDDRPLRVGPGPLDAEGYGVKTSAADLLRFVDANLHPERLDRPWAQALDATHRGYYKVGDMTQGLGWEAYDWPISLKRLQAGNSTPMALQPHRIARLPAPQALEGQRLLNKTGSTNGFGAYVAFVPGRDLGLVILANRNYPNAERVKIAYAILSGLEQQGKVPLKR

The term MIC denotes the smallest concentration in the dilution series that meets the test's criterion for growth inhibition. `CO[C@@]1(NC(=O)Cc2cccs2)C(=O)N2C(C(=O)O)=C(COC(N)=O)CS[C@@H]21` [CEFOXITIN]: the Activity in [1] was determined as 3940 nmol; in experiment [2] it was 95 nmol; in experiment [3] it was 1020 nmol; in experiment [7], 230 nmol. Also, the MIC stood at 3200 µg/mL (≈ 7490 µM) in the experiment with Pseudomonas aeruginosa [4]; 1600 µg/mL (≈ 3740 µM) against Pseudomonas aeruginosa [5]; 800 µg/mL (≈ 1870 µM) against Pseudomonas aeruginosa [6]; 600 µg/mL (≈ 1400 µM) with Pseudomonas aeruginosa [8]; 1200 µg/mL (≈ 2810 µM) against Pseudomonas aeruginosa [9]; 3200 µg/mL (≈ 7490 µM) in the experiment with Pseudomonas aeruginosa [10].
Regarding `O=C(O)c1cn(C2CC2)c2cc(N3CCNCC3)c(F)cc2c1=O` [CIPROFLOXACIN], the MIC against Pseudomonas aeruginosa [4], against Pseudomonas aeruginosa [5], against Pseudomonas aeruginosa [6] and in the experiment on Pseudomonas aeruginosa [10] was 0.2 µg/mL (≈ 0.604 µM) in each case.
As to `C[C@@H](O)[C@H]1C(=O)N2C(C(=O)O)=C(SCCNC=N)C[C@H]12` [IMIPENEM ANHYDROUS], the MIC with Pseudomonas aeruginosa [11] came out at 3 µg/mL (≈ 10 µM); in the experiment on Pseudomonas aeruginosa [12] it was 2 µg/mL (≈ 6.68 µM); in the experiment with Pseudomonas aeruginosa [13] it was 1.5 µg/mL (≈ 5.01 µM); in the experiment on Pseudomonas aeruginosa [14], 1.5 µg/mL (≈ 5.01 µM).
In the case of `CCN1CCN(C(=O)N[C@@H](C(=O)N[C@@H]2C(=O)N3[C@@H]2SC(C)(C)[C@@H]3C(=O)O)c2ccccc2)C(=O)C1=O` [PIPERACILLIN], the MIC is 16 µg/mL in the experiment on Pseudomonas aeruginosa [15]; 1 µg/mL (≈ 1.93 µM) in the experiment with Pseudomonas aeruginosa [11]; no less than 256 µg/mL in the experiment on Pseudomonas aeruginosa [16]; 1 µg/mL (≈ 1.93 µM) against Pseudomonas aeruginosa [12]; 1.5 µg/mL with Pseudomonas aeruginosa [17]; 24 µg/mL (≈ 46.4 µM) in the experiment with Pseudomonas aeruginosa [13]. For the same molecule, the MIC against Pseudomonas aeruginosa [14] is greater than 256 µg/mL; with Pseudomonas aeruginosa [19] it was 1 µg/mL. Besides, the Ratio with Pseudomonas aeruginosa [18] is 10.
